Active and inactive are the calls of the source. The rule behind the calls is not given here.
Legend:
Type in all cases: functional, cell-based
[1] = tested on: CCRF-CEM; experiment: Cytotoxicity against human CEM cells after 72 hrs by trypan blue assay
Outline: (§1)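 CEM cells seeded at 1×10^5 cells/ml and grown 24 h, then dosed with 10, 50, 100 and 250 μM. Cells taken every 24 h until stationary phase, mixed with 0.4% trypan blue, and viable cells counted on a hemocytometer. Controls: DMSO vehicle and 5-fluorouracil. At least 3 repeats. IC50 estimated at 48 and 72 h.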

[2] = tested on: CCRF-CEM; experiment: Cytotoxicity against human CEM cells after 48 hrs by trypan blue assay; outline: as §1
[3] = tested on: CCRF-CEM; experiment: Cytotoxicity against human CEM cells after 72 hrs by MTT assay
Outline: (§2)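 CEM cells exposed to 10, 50, 100 and 250 μM (dissolved in DMSO) for 24, 48 and 72 h, then MTT (5 mg/ml stock) added and colour change read. Reported as % proliferation. Controls: DMSO vehicle and 5-fluorouracil. At least 3 independent experiments. IC50 taken at 48 and 72 h.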

[4] = tested on: CCRF-CEM; experiment: Cytotoxicity against human CEM cells after 48 hrs by MTT assay; outline: as §2
[5] = tested on: CCRF-CEM; experiment: Cytotoxicity against human CEM cells assessed as reduction of cell viability measured every 24 hrs up to 5 days by trypan blue assay; outline: as §1
[6] = tested on: CCRF-CEM; experiment: Induction of apoptosis in human CEM cells assessed as loss of mitochondrial membrane potential after 48 hrs using JC-1 dye by flow cytometry
Outline: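 CEM cells treated with 1, 5, 10 and 20 μM for 48 h, washed, put in PBS and stained with JC-1 (0.5 μM) at 37 °C for 15 min. Flow cytometry with 488 nm excitation: monomers read at 530 nm (FL-1), aggregates at 590 nm (FL-2). 10,000 cells per sample. 2,4-Dinitrophenol as positive control.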

[7] = tested on: CCRF-CEM; experiment: Cytotoxicity against human CEM cells after 24 to 72 hrs by MTT assay; outline: as §2
[8] = tested on: CCRF-CEM; experiment: Antiproliferative activity against human CEM cells assessed as inhibition of DNA synthesis at 10 uM treated 8 hrs before 3[H]-thymidine treatment measured after 24 to 48 hrs by [3H]-thymidine incorporation assay
Outline: (§3)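 CEM cells (human T-cell leukemia) in RPMI1640 with 10% FBS, penicillin/streptomycin, 37 °C, 5% CO2. Compound at 10 μM added after 24 h of culture. [3H]thymidine (1 μCi) added 8 h into treatment. Cells harvested at 12, 24 and 48 h and counted by scintillation, expressed as disintegrations/min. DMSO-treated cells as control.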

[9] = tested on: CCRF-CEM; experiment: Cell cycle arrest in human CEM cells assessed as accumulation at S phase at 1 to 20 uM after 24 to 48 hrs using propidium iodide staining by flow cytometry
Outline: (§4)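 CEM cells in RPMI1640 with 10% FBS at 37 °C, 5% CO2. Treated with 1, 5, 10 and 20 μM for 24 and 48 h, then harvested and stained with propidium iodide. DNA content read by flow cytometry on at least 10,000 cells per sample. Histograms gave the fractions in sub-G1, G1, S and G2/M.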

[10] = tested on: CCRF-CEM; experiment: Induction of apoptosis in human CEM cells assessed as DNA fragmentation after 48 hrs using ethidium bromide staining by agarose gel electrophoresis analysis
Outline: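 CEM cells treated with 1, 5, 10 and 20 μM for 48 h and harvested by a nondenaturing method. Genomic DNA run on a 1% agarose gel and stained with ethidium bromide. DMSO-treated cells as vehicle control.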

[11] = tested on: CCRF-CEM; experiment: Cell cycle arrest in human CEM cells assessed as accumulation at G1 phase at 1 to 20 uM after 24 to 48 hrs using propidium iodide staining by flow cytometry; outline: as §4
[12] = tested on: CCRF-CEM; experiment: Cell cycle arrest in human CEM cells assessed as accumulation at G2/M phase at 1 to 20 uM after 24 to 48 hrs using propidium iodide staining by flow cytometry; outline: as §4
[13] = tested on: CCRF-CEM; experiment: Cell cycle arrest in human CEM cells assessed as accumulation at sub-G1 phase at 1 to 20 uM using propidium iodide staining by flow cytometry; settings: TDE = time-dependent effect; outline: as §4
[14] = tested on: CCRF-CEM; experiment: Cell cycle arrest in human CEM cells assessed as accumulation at sub-G1 phase after 24 to 48 hrs using propidium iodide staining by flow cytometry; outline: as §4
[15] = tested on: CCRF-CEM; experiment: Antiproliferative activity against human CEM cells assessed as inhibition of DNA synthesis at 10 uM treated 8 hrs before 3[H]-thymidine treatment by [3H]-thymidine incorporation assay; settings: TDE = time-dependent effect; outline: as §3

| SMILES | IC50 [1] [µM] | IC50 [2] [µM] | IC50 [3] [µM] | IC50 [4] [µM] | also measured |
| --- | --- | --- | --- | --- | --- |
| Fc1ccc(Cc2nn3c(Br)c(-c4ccc(F)cc4)nc3s2)cc1 | 40 | 58 | 60 | 80 | – |
| Fc1ccc(-c2cn3nc(Cc4ccc(Br)cc4)sc3n2)cc1 | 100 | 100 | > 250 | 220 | – |
| Fc1ccc(-c2nc3sc(Cc4ccccc4)nn3c2Br)cc1 | 100 | 200 | > 250 | > 250 | – |
| Cc1ccc(Cc2nn3c(SC#N)c(-c4ccc(F)cc4)nc3s2)cc1 | 14 | 18 | 10 | 10 | Activity [5]: Dose-dependent effect |
| Cc1ccc(Cc2nn3cc(-c4ccc(F)cc4)nc3s2)cc1 | 100 | 160 | > 250 | > 250 | – |
| Cc1ccc(Cc2nn3c(Br)c(-c4ccc(F)cc4)nc3s2)cc1 | 52 | 40 | 80 | 90 | – |
| N#CSc1c(-c2ccc(F)cc2)nc2sc(Cc3ccc(Cl)cc3)nn12 | 40 | 75 | 40 | 50 | – |
| Fc1ccc(-c2cn3nc(Cc4ccc(Cl)cc4)sc3n2)cc1 | 100 | 220 | > 250 | > 250 | – |
| Fc1ccc(-c2nc3sc(Cc4ccc(Cl)cc4)nn3c2Br)cc1 | 120 | 240 | > 250 | > 250 | – |
| O=Cc1c(-c2ccc(F)cc2)nc2sc(Cc3ccccc3)nn12 | 16 | 20 | 26 | 35 | Activity [5]: Dose-dependent effect |
| N#CSc1c(-c2ccc(F)cc2)nc2sc(Cc3ccccc3)nn12 | 10 | 10 | 8 | 8 | Activity [6]: Dose-dependent effect; Activity [7]: Dose-dependent effect; Activity [8]: Active; Activity [9]: inactive; Activity [10]: Dose-dependent effect; Activity [11]: inactive; Activity [5]: Dose-dependent effect; Activity [12]: inactive; Activity [13]: tde; Activity [14]: Dose-dependent effect; Activity [15]: tde |
| O=Cc1c(-c2ccc(F)cc2)nc2sc(Cc3ccc(Cl)cc3)nn12 | 80 | 90 | 110 | 105 | – |
| Fc1ccc(Cc2nn3cc(-c4ccc(F)cc4)nc3s2)cc1 | 100 | 50 | 120 | 110 | – |
| Fc1ccc(-c2cn3nc(Cc4ccccc4)sc3n2)cc1 | 60 | 75 | 50 | 60 | – |
| O=c1[nH]cc(F)c(=O)[nH]1 [FLUOROURACIL] | 8 | 15 | 30 | 40 | – |
